Test results from ChEMBL document CHEMBL3526065, “Metabolism of [6]-shogaol in mice and in cancer cells” (Drug Metab Dispos, 2012).
Blank lines part the entries; values can stand above or below the compound they belong to.

Experiments:
[1] = Drug level in C57BL/6J mouse feces treated with [6]-shogaol at 200 mg/kg, po by HPLC-ECD analysis relative to control; format: ADME, organism-based; design: dose 200 mg/kg, route oral; details: in vivo
Outline: (§1)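 Female C57BL/6J mice gavaged once with 200 mg/kg in corn oil, or corn oil alone (n = 5 each). 24-h feces collected in metabolic cages. Feces extracted by sonication 90 min in MeOH/H2O (50/50) + 0.1% acetic acid, centrifuged, diluted fivefold. Analysed by HPLC with electrochemical array detection (Gemini C18, phosphate/acetonitrile/THF gradient), compared against vehicle controls.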

[2] = Drug excretion in C57BL/6J mouse feces assessed as 3',4'-dihydroxyphenyl-decan-3-one formation at 200 mg/kg, po by HPLC-ECD analysis relative to control; format: ADME, organism-based; design: dose 200 mg/kg, route oral; details: in vivo; outline: as §1
[3] = Drug metabolism in human H1299 cells assessed as 1-(4'-hydroxy-3'-methoxyphenyl)-decan-3-one formation at 10 uM after 24 hrs by HPLC-ECD analysis; format: ADME, cell-based; details: nci-h1299, 24 h
Outline: (§2)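 Cells (1.0 × 10⁶) attached 24 h in six-well plates, then exposed to 10 μM final in McCoy's 5A with 10% FBS. Extracted with equal volume acetonitrile, diluted 5-fold, analysed by HPLC with electrochemical detection.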

[4] = Drug excretion in C57BL/6J mouse feces assessed as (2R)-2-amino-3-(3-hydroxy-1-(4-hydroxy-3-methoxyphenyl)decan-5-ylthio)propanoic acid formation at 200 mg/kg, po by HPLC-ECD analysis relative to control; format: ADME, organism-based; design: dose 200 mg/kg, route oral; details: in vivo; outline: as §1
[5] = Drug excretion in C57BL/6J mouse feces assessed as 5-cysteinyl-[6]-shogaol formation at 200 mg/kg, po by HPLC-ECD analysis relative to control; format: ADME, organism-based; design: dose 200 mg/kg, route oral; details: in vivo; outline: as §1
[6] = Drug recovery in C57BL/6J mouse urine assessed as sulfated form of metabolite formation at 200 mg/kg, po by LC/MS analysis; format: ADME, organism-based; design: dose 200 mg/kg, route oral; details: in vivo
Outline: (§3)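 Female C57BL/6J mice gavaged with 200 mg/kg in corn oil or vehicle (n = 5); 24-h urine collected in metabolic cages. 50 μl urine deproteinized with MeOH. Analysis with and without deconjugation.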

[7] = Antioxidant activity assessed as DPPH radical scavenging activity; format: physicochemical
[8] = Drug recovery in C57BL/6J mouse urine assessed as glucuronidated form of metabolite formation at 200 mg/kg, po by HPLC-ECD analysis; format: ADME, organism-based; design: dose 200 mg/kg, route oral; details: in vivo; outline: as §3
HT-29 [9] = assay: Drug metabolism in human HT-29 cells assessed as 1-(4'-hydroxy-3'-methoxyphenyl)-decan-3-ol formation at 10 uM by HPLC-ECD analysis; format: ADME, cell-based; details: ht-29, 10 µM; outline: as §2
[10] = Cytotoxicity against human HCT116 cells assessed as growth inhibition after 24 hrs by MTT assay; format: functional, cell-based; details: HCT-116, 24 h
Outline: (§4)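 Cells seeded at 3000/well, attached 24 h at 37°C, then exposed to test agents (0–80 μM, 0.1% DMSO final) for 24 h in McCoy's 5A with 10% FBS. Medium replaced with 2.41 mM MTT for 3 h at 37°C; formazan dissolved in DMSO, absorbance 550 nm. Viability as percentage of DMSO control; mean ± S.D., n = 6.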

[11] = Drug metabolism in human HCT116 cells assessed as 1-(4'-hydroxy-3'-methoxyphenyl)-4-decen-3-ol formation at 10 uM after 24 hrs by HPLC-ECD analysis; format: ADME, cell-based; details: hct-116, 24 h; outline: as §2
[12] = Drug metabolism in mouse CL-13 cells assessed as 1-(4'-hydroxy-3'-methoxyphenyl)-decan-3-one formation at 10 uM by HPLC-ECD analysis; format: ADME, cell-based; details: cl-13, 10 µM; outline: as §2
Plasma [13] = assay: Drug metabolism in C57BL/6J mouse plasma assessed as sulfated form of metabolite formation at 200 mg/kg, po after 2 to 4 hrs by LC/MS analysis; format: ADME, organism-based; design: dose 200 mg/kg, route oral; details: in vivo
[14] = Drug metabolism in mouse CL-13 cells assessed as 1-(4'-hydroxy-3'-methoxyphenyl)-decan-3-ol formation at 10 uM after 24 hrs by HPLC-ECD analysis; format: ADME, cell-based; details: cl-13, 24 h; outline: as §2
[15] = Drug metabolism in human HCT116 cells assessed as 1-(4'-hydroxy-3'-methoxyphenyl)-decan-3-ol formation at 10 uM after 24 hrs by HPLC-ECD analysis; format: ADME, cell-based; details: hct-116, 24 h; outline: as §2
[16] = Drug excretion in C57BL/6J mouse feces assessed as 1-(4'-hydroxy-3'-methoxyphenyl)-decan-3-one formation at 200 mg/kg, po by HPLC analysis relative to control; format: ADME, organism-based; design: dose 200 mg/kg, route oral; details: in vivo; outline: as §1
[17] = Drug recovery in C57BL/6J mouse urine assessed as glucuronidated form of metabolite formation at 200 mg/kg, po by LC/MS analysis; format: ADME, organism-based; design: dose 200 mg/kg, route oral; details: in vivo; outline: as §3
[18] = Drug excretion in C57BL/6J mouse feces assessed as 5-methylthio-1-(4'-hydroxy-3'-methoxyphenyl)-decan-3-one formation at 200 mg/kg, po by HPLC analysis relative to control; format: ADME, organism-based; design: dose 200 mg/kg, route oral; details: in vivo; outline: as §1
[19] = Drug excretion in C57BL/6J mouse feces assessed as 5-methoxy-1-(4'-hydroxy-3'-methoxyphenyl)-decan-3-one formation at 200 mg/kg, po by HPLC-ECD analysis relative to control; format: ADME, organism-based; design: dose 200 mg/kg, route oral; details: in vivo; outline: as §1
[20] = Drug metabolism in human HCT116 cells assessed as 1-(4'-hydroxy-3'-methoxyphenyl)-decan-3-one formation at 10 uM after 24 hrs by HPLC-ECD analysis; format: ADME, cell-based; details: hct-116, 24 h; outline: as §2
Plasma [21] = assay: Drug metabolism in A/J mouse plasma assessed as glucuronidated form of metabolite formation at 200 mg/kg, po after 2 to 4 hrs by LC/MS analysis; details: in vivo
NCI-H1299 [22] = assay: Induction of apoptosis in human H1299 cells assessed as apoptotic cells at 20 uM after 24 hrs by TUNEL assay; format: functional
Outline: (§5)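 HCT-116 or H-1299 cells seeded at 1.0 × 10⁵/well, after 24 h exposed for 24 h to compound (10–80 μM) or DMSO control. Cells were proteinase K-pretreated, formaldehyde-fixed, and slide-mounted for peroxidase TUNEL staining. Ten fields per slide counted at 400×; brown-nucleus cells given as percentage of total cells; mean ± S.E., n = 10.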

Plasma [23] = assay: Drug metabolism in A/J mouse plasma assessed as glucuronidated form of metabolite formation at 200 mg/kg, po after 2 to 4 hrs by HPLC-ECD analysis; details: in vivo
HCT-116 [24] = assay: Induction of apoptosis in human HCT116 cells assessed as apoptotic cells at 20 uM after 24 hrs by TUNEL assay; format: functional; outline: as §5
[25] = Drug recovery in C57BL/6J mouse urine assessed as sulfated form of metabolite formation at 200 mg/kg, po by HPLC-ECD analysis; format: ADME, organism-based; design: dose 200 mg/kg, route oral; details: in vivo; outline: as §3
[26] = Drug excretion in C57BL/6J mouse feces assessed as (2R)-2-acetamido-3-(3-hydroxy-1-(4-hydroxy-3-methoxyphenyl)decan-5-ylthio)propanoic acid formation at 200 mg/kg, po by HPLC-ECD analysis relative to control; format: ADME, organism-based; design: dose 200 mg/kg, route oral; details: in vivo; outline: as §1
NCI-H1299 [27] = assay: Induction of apoptosis in human H1299 cells assessed as apoptotic cells at 10 uM after 24 hrs by TUNEL assay; format: functional; outline: as §5
[28] = Drug metabolism in human H1299 cells assessed as 1-(4'-hydroxy-3'-methoxyphenyl)-decan-3-ol formation at 10 uM after 24 hrs by HPLC-ECD analysis; format: ADME, cell-based; details: nci-h1299, 24 h; outline: as §2
[29] = Drug excretion in C57BL/6J mouse feces assessed as 5-methylthio-1-(4'-hydroxy-3'-methoxyphenyl)-decan-3-ol formation at 200 mg/kg, po by HPLC-ECD analysis relative to control; format: ADME, organism-based; design: dose 200 mg/kg, route oral; details: in vivo; outline: as §1
[30] = Cytotoxicity against human H1299 cells assessed as growth inhibition after 24 hrs by MTT assay; format: functional, cell-based; details: NCI-H1299, 24 h; outline: as §4
[31] = Drug excretion in C57BL/6J mouse feces assessed as 1-(4'-hydroxy-3'-methoxyphenyl)-4-decen-3-ol formation at 200 mg/kg, po by HPLC-ECD analysis relative to control; format: ADME, organism-based; design: dose 200 mg/kg, route oral; details: in vivo; outline: as §1
HCT-116 [32] = assay: Induction of apoptosis in human HCT116 cells assessed as apoptotic cells at 10 uM after 24 hrs by TUNEL assay; format: functional; outline: as §5
[33] = Drug excretion in C57BL/6J mouse feces assessed as 5-N-acetylcysteinyl-[6]-shogaol formation at 200 mg/kg, po by HPLC-ECD analysis relative to control; format: ADME, organism-based; design: dose 200 mg/kg, route oral; details: in vivo; outline: as §1
[34] = Drug excretion in C57BL/6J mouse feces assessed as 1-(4'-hydroxy-3'-methoxyphenyl)-decan-3-ol formation at 200 mg/kg, po by HPLC-ECD analysis relative to control; format: ADME, organism-based; design: dose 200 mg/kg, route oral; details: in vivo; outline: as §1
HT-29 [35] = assay: Drug metabolism in human HT-29 cells assessed as 1-(4'-hydroxy-3'-methoxyphenyl)-decan-3-one formation at 10 uM by HPLC-ECD analysis; format: ADME, cell-based; details: ht-29, 10 µM; outline: as §2
[36] = Drug excretion in C57BL/6J mouse feces assessed as 2-((2R)-2-amino-3-(3-hydroxy-1-(4-hydroxy-3-methoxyphenyl)decan-5-ylthio)propanamido)acetic acid formation at 200 mg/kg, po by HPLC-ECD analysis relative to control; format: ADME, organism-based; design: dose 200 mg/kg, route oral; details: in vivo; outline: as §1
Plasma [37] = assay: Drug metabolism in A/J mouse plasma assessed as sulfated form of metabolite formation at 200 mg/kg, po after 2 to 4 hrs by HPLC analysis; details: in vivo
[38] = Drug metabolism in human HCT116 cells assessed as retention time treated with 10 uM [6]-shogaol after 24 hrs by HPLC-ECD analysis; format: ADME, cell-based; details: hct-116, 24 h; outline: as §2

Compound: CCCCCC(CC(O)CCc1ccc(O)c(OC)c1)SCC(NC(C)=O)C(=O)O (stereo not drawn)
Drug excretion [1]: metabolite_detected

Compound: CCCCCC(CC(=O)CCc1ccc(O)c(OC)c1)SC[C@H](NC(=O)CC[C@H](N)C(=O)O)C(=O)NCC(=O)O (stereo partly drawn)
Retention_time [38]: 14.5 min

Compound: CCCCCC(CC(O)CCc1ccc(O)c(OC)c1)SCC(N)C(=O)O (stereo not drawn)
Drug excretion [1]: metabolite_detected

Compound: CCCCCC(CC(O)CCc1ccc(O)c(OC)c1)SCC(N)C(=O)NCC(=O)O (stereo not drawn)
Drug excretion [1]: metabolite_detected

Continued, in another order:

Drug excretion [2]: metabolite_detected
Drug metabolism [3]: metabolite_detected
Drug excretion [4]: metabolite_detected
Drug excretion [5]: metabolite_detected
Drug recovery [6]: metabolite_detected
IC50 [7]: 8 µM
Drug recovery [8]: metabolite_detected
Drug metabolism (HT-29 [9]): metabolite_detected
Drug metabolism [11]: metabolite_detected
Drug metabolism [12]: metabolite_detected
Drug metabolism (Plasma [13]): metabolite_detected
Drug metabolism [14]: metabolite_detected
Drug metabolism [15]: metabolite_detected
Drug excretion [16]: metabolite_detected
Drug recovery [17]: metabolite_detected
Drug excretion [18]: metabolite_detected
Drug excretion [19]: metabolite_detected
Drug metabolism [20]: metabolite_detected
Drug metabolism (Plasma [21]): metabolite_detected
Drug metabolism (Plasma [23]): metabolite_detected
Drug recovery [25]: metabolite_detected
Drug excretion [26]: metabolite_detected
Drug metabolism [28]: metabolite_detected
Drug excretion [29]: metabolite_detected
Drug excretion [31]: metabolite_detected
Drug excretion [33]: metabolite_detected
Drug excretion [34]: metabolite_detected
Drug metabolism (HT-29 [35]): metabolite_detected
Drug excretion [36]: metabolite_detected
Drug metabolism (Plasma [37]): metabolite_detected
Compound: CCCCC/C=C/C(=O)CCc1ccc(O)c(OC)c1 [SHOGAOL]
IC50 [10]: 18.7 µM
Activity (NCI-H1299 [22]): 31.6%
Activity (HCT-116 [24]): 31.2%
Activity (NCI-H1299 [27]): 5.2%
IC50 [30]: 16.9 µM
Activity (HCT-116 [32]): 10.3%

IC50 [7]: 20 µM
Compound: CCCCCCC[C@H](O)CC(=O)CCc1ccc(O)c(OC)c1

IC50 [7]: 28 µM
Compound: CCCCC[C@H](O)CC(=O)CCc1ccc(O)c(OC)c1 [GINGEROL]

Drug excretion [1]: metabolite_detected
Compound: CCCCCC(CC(=O)CCc1ccc(O)c(OC)c1)SCC(N)C(=O)O (stereo not drawn)
